We go through 11 compounds from ChEMBL document CHEMBL1149895, “Steroids and flavonoids from Physalis alkekengi var. franchetii and their inhibitory effects on nitric oxide production” (J Nat Prod, 2008).

Each structure is given as a SMILES string.

The subject of the assay is RAW264.7. Nature of the assay: Inhibition of LPS-induced nitric oxide production in mouse RAW264.7 cells assessed as nitrite formation. The assay is classed as functional, cell-based. In a few lines: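 RAW 264.7 cells in RPMI 1640 with 10% heat-inactivated FBS, penicillin and streptomycin, seeded at 1 × 10^5 cells/well and allowed to adhere 2 h at 37 °C in 5% CO2. LPS 1 µg/mL with or without compound (DMSO 0.2% v/v final) for 24 h. Supernatant nitrite read by Griess reagent against a 0–100 µM sodium nitrite line. Inhibition taken relative to LPS-only and untreated wells. Triplicate, mean ± SD of three independent experiments.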
By IC50 is commonly meant the concentration that gives 50% inhibition. Take `C[C@]12CCC(=O)C=C1CC[C@@H]1[C@@H]2[C@@H](O)C[C@@]2(C)[C@H]1CC[C@]2(O)C(=O)CO` [HYDROCORTISONE]: the IC50 was found to be 64.3 µM.

For the compound `O=c1cc(-c2ccc(O)c(O)c2)oc2cc(O)cc(O)c12` [LUTEOLIN], the half-inhibitory concentration (IC50) was determined as 7.39 µM.

In the case of `C[C@]12C(=O)C[C@H](O)C=C1C=C[C@@H]1[C@@H]2CC[C@]2(O)C(=O)O[C@@]3(C)[C@H]4C[C@]5(C)[C@@H](CO[C@@]16O[C@@]32[C@H]5C6=O)C(=O)O4` [ISOPHYSALIN G], the IC50 worked out at 64 µM.

`C[C@]12C(=O)C[C@@H](O)CC1=CC[C@@H]1[C@@H]2CC[C@]2(O)C(=O)O[C@@]3(C)[C@H]4C[C@]5(C)[C@@H](CO[C@@]16O[C@@]32[C@H]5C6=O)C(=O)O4` [PHYSALIN Y]: the IC50 stood at 79.2 µM.

With `COc1cc(O)c2c(=O)c(O)c(-c3ccc(OC)c(O)c3)oc2c1` [OMBUINE], the IC50 came to 2.23 µM.

Regarding `CO[C@H]1C=C2C=C[C@@H]3[C@H](CC[C@]4(O)C(=O)O[C@@]5(C)[C@H]6C[C@](C)([C@H](C)C(=O)O6)[C@H]6[C@@]3(O)C(=O)O[C@@]654)[C@@]2(C)C(=O)C1` [PHYSALIN I], the IC50 worked out at 84 µM.

Regarding `C=C1C(=O)O[C@@H]2C[C@@]1(C)[C@@H]1C(=O)[C@]3(O)O[C@]14[C@@]2(C)OC(=O)[C@@]4(O)CC[C@H]1[C@H]3[C@H](O)C=C2CC=CC(=O)[C@@]21C` [PHYSALIN A], the IC50 is 2.57 µM.

For the compound `C[C@@H]1C(=O)O[C@@H]2C[C@@]1(C)[C@@H]1C(=O)[C@]3(O)O[C@]14[C@@]2(C)OC(=O)[C@@]4(O)CC[C@H]1[C@H]3[C@H](O)C=C2CC=CC(=O)[C@@]21C` [PHYSALIN O], the IC50 amounted to 17.1 µM.

For the compound `C[C@]12C(=O)C[C@@H](O)C=C1C=C[C@@H]1[C@@H]2CC[C@]2(O)C(=O)O[C@@]3(C)[C@H]4C[C@]5(C)[C@@H](CO[C@@]16O[C@@]32[C@H]5C6=O)C(=O)O4` [PHYSALIN Z], the IC50 is 75.7 µM.

Take `C[C@]12C(=O)C=CCC1=CC[C@@H]1[C@@H]2CC[C@]2(O)C(=O)O[C@@]3(C)[C@H]4C[C@]5(C)[C@@H](CO[C@@]16O[C@@]32[C@H]5C6=O)C(=O)O4` [PHYSALIN B]: the IC50 amounted to 0.84 µM.

For the compound `C[C@@]12C[C@H]3OC(=O)[C@@H]1CO[C@]14O[C@]5([C@H]2C1=O)[C@@](O)(CC[C@H]1[C@H]4C[C@H]2O[C@]24CC=CC(=O)[C@]14C)C(=O)O[C@@]35C` [PHYSALIN F], the IC50 worked out at 0.33 µM.
